Laboratory results from ChEMBL document CHEMBL3259694, “Design and synthesis of molecular probes for the determination of the target of the anthelmintic drug praziquantel” (Bioorg Med Chem Lett, 2014).
Calls of active or inactive are those of the source. The calls are words filed in the database; no cut-off is given here.

Key:
[1] = tested on: Schistosoma mansoni; experiment: Anthelmintic activity against sexually mature Schistosoma mansoni PR-1 adult worm assessed immediate worm contraction by stereomicroscopic analysis; type: functional, organism-based
In short: (§1)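 Adult male worms were watched for contraction, shortening or paralysis at once on addition of the compound. Worms were then kept overnight in its presence before washout.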

[2] = tested on: Schistosoma mansoni; experiment: Anthelmintic activity against sexually mature Schistosoma mansoni PR-1 adult worm assessed immediate worm paralysis by stereomicroscopic analysis; type: functional, organism-based; in short: as §1
[3] = tested on: Schistosoma mansoni; experiment: Anthelmintic activity against sexually mature Schistosoma mansoni PR-1 adult worm assessed as parasite death incubated for overnight measured after 7 days drug wash-out period by stereomicroscopic analysis; type: functional, organism-based; settings: PR-1, 168 h
In short: (§2)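 Adult male worms exposed in vitro overnight to a range of concentrations, then washed and kept 7 days in drug-free medium. Motility, contraction and survival were scored at day 7. EC50 was taken from dose-response curves of percent worms alive at day 7 against log concentration, as mean and SEM of three replicates, with 95% confidence intervals.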

[4] = tested on: Schistosoma mansoni; experiment: Anthelmintic activity against sexually mature Schistosoma mansoni PR-1 adult worm assessed as worm contractility without movement at >40 uM incubated for overnight measured after 7 days drug wash-out period by stereomicroscopic analysis; type: functional, organism-based; in short: as §2
[5] = tested on: Schistosoma mansoni; experiment: Anthelmintic activity against sexually mature Schistosoma mansoni PR-1 adult worm assessed immediate worm shortening by stereomicroscopic analysis; type: functional, organism-based; in short: as §1
[6] = Solubility in 1% DMSO at 300 uM; type: physicochemical
[7] = tested on: Schistosoma mansoni; experiment: Anthelmintic activity against sexually mature Schistosoma mansoni PR-1 adult worm assessed as loosely curled worm with little movement at >100 uM incubated for overnight measured after 7 days drug wash-out period by stereomicroscopic analysis; type: functional, organism-based; in short: as §2
[8] = Solubility in 1% DMSO at >300 uM; type: physicochemical
[9] = tested on: Schistosoma mansoni; experiment: Anthelmintic activity against sexually mature Schistosoma mansoni PR-1 adult worm assessed as parasite death by measuring worm contractility at 1 uM incubated for overnight measured after 7 days drug wash-out period by stereomicroscopic analysis; type: functional, organism-based; in short: as §2
[10] = tested on: Schistosoma mansoni; experiment: Anthelmintic activity against sexually mature Schistosoma mansoni PR-1 adult worm assessed as worm contractility and little movement at >60 uM incubated for overnight measured after 7 days drug wash-out period by stereomicroscopic analysis; type: functional, organism-based; in short: as §2
[11] = tested on: Schistosoma mansoni; experiment: Anthelmintic activity against sexually mature Schistosoma mansoni PR-1 adult worm assessed as parasite death by measuring worm contractility at 0.3 uM incubated for overnight measured after 7 days drug wash-out period by stereomicroscopic analysis; type: functional, organism-based; in short: as §2

Cc1cc(C)n2c1C=C1C=CC(CCC(=O)N3CC(=O)N4CCc5ccccc5[C@@H]4C3)=[N+]1[B-]2(F)F
Activity [1]: inactive | Activity [2]: inactive | EC50 [3]: 53.3 µM | Activity [4]: Active

C#CCN(C(=O)c1ccc(C2(C(F)(F)F)N=N2)cc1)c1ccc(C(=O)N2CC(=O)N3CCc4ccccc4[C@@H]3C2)cc1
Activity [1]: inactive | Activity [5]: inactive | solubility [6]: soluble | EC50 [3]: 132 µM | Activity [7]: Active

C#CCN(Cc1ccc(C(=O)N2CC(=O)N3CCc4ccccc4[C@@H]3C2)cc1)C(=O)CCCCCNC(=O)CCC1(C)N=N1
solubility [8]: soluble | EC50 [3]: > 300 µM

O=C(C1CCCCC1)N1CC(=O)N2CCc3ccccc3C2C1 (racemic) [PRAZIQUANTEL]
Activity [9]: Active | EC50 [3]: 2.5 µM

O=C(C1CCCCC1)N1CC(=O)N2CCc3ccccc3[C@H]2C1
Activity [10]: Active | EC50 [3]: 78.1 µM

O=C(C1CCCCC1)N1CC(=O)N2CCc3ccccc3[C@@H]2C1 [PRAZIQUANTEL, (R)-]
EC50 [3]: 0.5 µM | Activity [11]: Active
